According to publication PMC2810141 (Biochemistry, 2008):
“Also recorded” adds a separate entry of the source.

Tests used:
[1] = target: T1, human P4H (Homo sapiens, UniProt P13674); assay: HPLC-based assay of P4H enzymatic activity; type: biochemical; conditions: for Product formation as substrate for P4H: HPLC (for Mtp also mass spectrometry), data not shown; for Substrate or Inhibitor: PEG-Gly–Tyr–Yaa–GlyOEt, 50 mM Tris–HCl pH 7.8, P4H 90 nM, α-ketoglutarate 500 μM; for Substrate or Inhibitor / kcat / Km / kcat/KM / kcat/KM relative to that of the Pro-containing peptide: HPLC-based assay; for Substrate or Inhibitor / kcat / Km / kcat/KM: 5 min, 30 °C; for kcat / Km / kcat/KM: pH 7.8, P4H 90 nM, substrate 0.05–3 mM, mean ± SE of three replicates; for kcat / Km: Michaelis–Menten fit
How it was run: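 Human P4H from a previously reported preparation at 90 nM, in 50 mM Tris–HCl pH 7.8 with BSA 1 mg/mL, catalase 100 μg/mL, DTT 100 μM, ascorbate 2 mM, FeSO4 50 μM and α-ketoglutarate 500 μM. Started with tetrapeptide (0.05–3 mM; ethanol stock), run 5 min at 30 °C, then boiled 60 s. Triplicates. C18 HPLC; substrate:product ratio from A214; Michaelis–Menten fit.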

[2] = target: T1, human P4H; assay: [14C]CO2-release assay from [1-14C]α-ketoglutarate; type: biochemical; conditions: substrate at 10% of KM; duplicate
How it was run: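 Release of [14C]CO2 from [1-14C]α-ketoglutarate. Component levels as in the HPLC assay, except P4H at 395 nM. Each peptide tested at 10% of its KM from the HPLC assay. Run in duplicate; the decarboxylation rate without peptide was subtracted. Rate (μM/min) expressed as % of the Pro-containing peptide.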

[3] = test system: P4H; conditions: binds to the enzyme, not hydroxylated; ref [33]; cited from earlier work

T1 sequence (P13674 18-534): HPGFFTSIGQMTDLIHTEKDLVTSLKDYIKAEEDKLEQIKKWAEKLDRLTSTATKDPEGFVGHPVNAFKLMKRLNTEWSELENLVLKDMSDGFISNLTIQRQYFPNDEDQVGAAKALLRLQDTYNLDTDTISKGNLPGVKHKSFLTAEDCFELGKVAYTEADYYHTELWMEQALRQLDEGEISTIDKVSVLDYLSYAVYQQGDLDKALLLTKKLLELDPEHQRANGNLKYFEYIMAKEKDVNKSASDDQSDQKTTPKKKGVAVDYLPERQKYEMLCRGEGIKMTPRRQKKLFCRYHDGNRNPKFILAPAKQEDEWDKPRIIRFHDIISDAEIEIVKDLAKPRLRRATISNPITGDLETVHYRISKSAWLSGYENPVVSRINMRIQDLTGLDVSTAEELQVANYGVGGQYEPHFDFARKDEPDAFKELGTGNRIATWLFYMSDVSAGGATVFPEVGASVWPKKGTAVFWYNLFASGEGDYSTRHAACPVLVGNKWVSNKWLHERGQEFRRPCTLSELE
T1 sequence (P07237 18-508 partner): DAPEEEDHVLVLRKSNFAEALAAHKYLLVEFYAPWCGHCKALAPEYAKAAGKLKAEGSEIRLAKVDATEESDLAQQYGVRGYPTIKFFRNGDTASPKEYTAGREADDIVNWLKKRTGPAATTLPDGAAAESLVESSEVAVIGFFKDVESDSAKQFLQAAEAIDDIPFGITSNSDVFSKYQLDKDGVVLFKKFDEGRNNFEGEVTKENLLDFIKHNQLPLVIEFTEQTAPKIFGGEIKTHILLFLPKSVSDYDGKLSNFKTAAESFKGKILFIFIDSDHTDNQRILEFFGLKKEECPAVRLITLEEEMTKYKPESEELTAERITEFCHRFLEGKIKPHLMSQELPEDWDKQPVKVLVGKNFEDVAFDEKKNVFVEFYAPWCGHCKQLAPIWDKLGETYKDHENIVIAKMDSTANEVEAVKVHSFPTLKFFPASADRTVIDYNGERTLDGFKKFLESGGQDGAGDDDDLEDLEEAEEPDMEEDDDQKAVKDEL

Product formation as substrate for P4H [1] | Substance | Substrate or Inhibitor [1] | kcat [1] [s⁻¹] | Km ([1]; SEM) [µM] | kcat ([1]; SEM) [s⁻¹] | kcat/KM [1] | kcat/KM relative to that for dansyl-Gly–Phe–Pro–GlyOEt ([1]; comparator value from ref [18]) [fold] | % of Pro (rate of CO2 release) [2] [%] | kcat/KM relative to that of the Pro-containing peptide [1] [%] | Inhibition of P4H enzymatic activity [3]
No product was detected | Cbz-Gly–Tyr–Mtp–GlyOEt | Neither | – | – | – | – | – | – | – | –
not found to be a substrate | PEG-Gly–Tyr–Kep–GlyOEt | neither substrates nor inhibitors; also recorded: Neither | – | – | – | – | – | – | – | –
– | PEG-Gly–Tyr–Pro–GlyOEt | Substrate | 6 | 580 ± 30 | 6 ± 0.12 | 10 ± 0.6 10^3 M^−1s^−1 | 3 | 100 | – | –
– | PEG-Gly–Tyr–Thp–GlyOEt | Substrate | – | 6400 ± 1400 | 7.83 ± 0.983 | 1.2 ± 0.3 10^3 M^−1s^−1 | – | 6 | 12 | –
– | polyproline | – | – | – | – | – | – | – | – | competitive inhibitor

Substance | Product formation as substrate for P4H [1] | Substrate or Inhibitor [1] | kcat [1] [s⁻¹] | Km ([1]; SEM) [µM] | kcat ([1]; SEM) [s⁻¹] | kcat/KM [1] | kcat/KM relative to that for dansyl-Gly–Phe–Pro–GlyOEt ([1]; comparator value from ref [18]) [fold] | % of Pro (rate of CO2 release) [2] [%] | kcat/KM relative to that of the Pro-containing peptide [1] [%] | Inhibition of P4H enzymatic activity [3]
PEG-Gly–Tyr–flp–GlyOEt | No product formation was detected | Substrate | 4.17 | 1600 ± 300 | 4.17 ± 0.35 | 2.7 ± 0.5 10^3 M^−1s^−1 | – | 26 | 27 | –
